Results gathered from unrelated publications.
Read-out: cell growth or viability

| SMILES | cell line | technique | tested at | time | quantity | result |
| --- | --- | --- | --- | --- | --- | --- |
| COc1cc2c3c(n(CCCn4ccnc4)c(=O)c2cc1OC)-c1nc2c(cc1C3=O)OCO2 | SK-N-MC | MTS |  | 72 h | IC50 | 170 nM |
| O=C(C=Cc1ccccc1)Nc1cc(-c2ccnc(N3CCC(O)CC3)c2)ccn1 | HCC1937 | MTT |  | 72 h | IC50 | 528 nM |
| Nc1ccc(/C=C/C(=O)N2CCc3c(oc4c(-c5ccc(F)cc5)cc(-c5ccc(C(=O)N6CCC(F)(F)CC6)nn5)cc34)C2)cn1 | Pan02 | CCK-8 |  | 72 h | IC50 | 250 nM |
| CCN(CCO)CCCC(C)Nc1ccnc2cc(Cl)ccc12 (centres unmarked) | SH-SY5Y | resazurin |  |  | IC50 | > 50000 nM |
| C=CC(=O)NC1CCN(c2ncc3ncnc(Nc4ccc(Oc5ccc6c(c5)ncn6C)c(C)c4)c3n2)CC1 | KNS-62 |  |  |  | EC50 | 11 nM |
| CC(C)(C)c1cnc(CSc2cnc(NC(=O)C3CCN(CCCCCCCCSc4cccc5c4CN(C4CCC(=O)NC4=O)C5=O)CC3)s2)o1 (centres unmarked) | HuT78 | trypan blue | 0.25 µM | 48 h | viability | 22.4% |
| C#Cc1nc(C2=C(C)C(OC(=O)C(C)(C)C)/C(=N\OC(=O)C(C)(C)C)C2)cs1 (centres unmarked) | HT-1080 |  |  |  | CC50 | 73 nM |
| Nc1ccc(/C=C/C(=O)N2CCc3c(oc4c(-c5ccc(F)cc5)cc(-c5ccc(C(=O)N6C[C@@H]7[C@H](C6)C7(F)F)nn5)cc34)C2)cn1 | Pan02 | CCK-8 |  | 72 h | IC50 | 300 nM |
| [H]/N=C(\N/C(=N/[H])Nc1ccc(Cl)cc1)NC(C)C | SH-SY5Y | resazurin |  |  | IC50 | > 50000 nM |
| CC(C)c1ccccc1[C@@H]1CCCN1C1CC2(CCN(c3ccc(C(=O)NS(=O)(=O)c4ccc(NC[C@H]5CC[C@](C)(O)CC5)c([N+](=O)[O-])c4)c(Oc4cnc5[nH]ccc5c4)c3)CC2)C1 | MM.1R | ATP luminescence |  | 48 h | IC50 | 7430 nM |
| O=C1C(O)=C([C@H]2CC[C@H](c3ccc(Cl)cc3)CC2)C(=O)c2ccccc21 | SH-SY5Y | resazurin |  |  | IC50 | > 50000 nM |
| COc1cc2c3c(n(CCCNC(C)C)c(=O)c2cc1OC)-c1nc2c(cc1C3=O)OCO2 | SK-N-MC | MTS |  | 72 h | IC50 | 150 nM |
| COc1cc(NC(C)CCCN)c2ncccc2c1 (centres unmarked) | SH-SY5Y | resazurin |  |  | IC50 | > 50000 nM |
| CC(C)(C)c1cnc(CSc2cnc(NC(=O)C3CCN(CCCCCSc4cccc5c4CN(C4CCC(=O)NC4=O)C5=O)CC3)s2)o1 (centres unmarked) | HuT78 | trypan blue | 0.25 µM | 48 h | viability | 9.46% |
